# Values joined by “and” are separate entries in the source; they are usually repeats but may differ in a detail not shown here. Equal values may be shown once.
# Tested on: Fibroblast
# Experiment: Multiplex assay against human fibroblast
# Assay type: toxicity, cell-based
# Procedure, shortened: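 Per cents of healthy-nucleus cells form the tubulin, mitochondrial-mass and membrane-permeability phenotype values. Live cells were stained at seeding with Hoechst33342, BioTracker Green Microtubule Cytoskeleton Dye, MitoTracker Red and Annexin V Alexa Fluor 680. After compound addition they were imaged on a CQ1 microscope at 37°C and 5% CO2, and CellPathfinder machine-learning gating split them into Hoechst high-intensity objects or normal cells, normal cells into healthy, pyknosed or fragmented nuclei, and pyknosed cells into mitotic or apoptotic.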
# [1] = 12 h, 1 µM, compound concentration 1 uM
# [2] = 12 h, 10 µM, compound concentration 10 uM
# [3] = 24 h, 1 µM, compound concentration 1 uM
# [4] = 24 h, 10 µM, compound concentration 10 uM
# [5] = 48 h, 1 µM, compound concentration 1 uM
# [6] = 48 h, 10 µM, compound concentration 10 uM
compound,measurement,setting,value
CC(/C=C1\SC(=S)N(CCCC(=O)Nc2ccc(C(=O)O)c(O)c2)C1=O)=C\c1ccccc1,Population Apoptotic (%),[1],50% and 33%
same,Population Fragmented Nuclei (%),[1],14% and 19%
same,Population Healthy Nuclei (%),[1],71% and 60%
same,Population Hoechst High Intensity Objects (%),[1],2% and 3%
same,Population Membrane Permeable-Phenotype (%),[1],0% and 13%
same,Population Mitochondria Different-Phenotype (%),[1],2% and 9%
same,Population Mitotic Cells (%),[1],50% and 66%
same,Population Normal (%),[1],97% and 96%
same,Population Pyknosed Nuclei (%),[1],13% and 19%
same,Population Tubulin-Different-Phenotype (%),[1],28% and 54%
same,Total Cell Count,[1],206 and 157
same,Population Apoptotic (%),[2],56% and 40%
same,Population Fragmented Nuclei (%),[2],15% and 19%
same,Population Healthy Nuclei (%),[2],70% and 48%
same,Population Hoechst High Intensity Objects (%),[2],2% and 4%
same,Population Membrane Permeable-Phenotype (%),[2],0% and 8%
same,Population Mitochondria Different-Phenotype (%),[2],5%
same,Population Mitotic Cells (%),[2],43% and 59%
same,Population Normal (%),[2],97% and 95%
same,Population Pyknosed Nuclei (%),[2],13% and 31%
same,Population Tubulin-Different-Phenotype (%),[2],44% and 54%
same,Total Cell Count,[2],123 and 122
same,Population Apoptotic (%),[3],54% and 33%
same,Population Fragmented Nuclei (%),[3],17%
same,Population Healthy Nuclei (%),[3],72% and 63%
same,Population Hoechst High Intensity Objects (%),[3],1% and 2%
same,Population Membrane Permeable-Phenotype (%),[3],2% and 5%
same,Population Mitochondria Different-Phenotype (%),[3],4% and 12%
same,Population Mitotic Cells (%),[3],45% and 66%
same,Population Normal (%),[3],98% and 97%
same,Population Pyknosed Nuclei (%),[3],10% and 19%
same,Population Tubulin-Different-Phenotype (%),[3],25% and 44%
same,Total Cell Count,[3],208 and 144
same,Population Apoptotic (%),[4],66% and 53%
same,Population Fragmented Nuclei (%),[4],11% and 20%
same,Population Healthy Nuclei (%),[4],81% and 53%
same,Population Hoechst High Intensity Objects (%),[4],0% and 4%
same,Population Membrane Permeable-Phenotype (%),[4],0% and 11%
same,Population Mitochondria Different-Phenotype (%),[4],4%
same,Population Mitotic Cells (%),[4],33% and 46%
same,Population Normal (%),[4],99% and 95%
same,Population Tubulin-Different-Phenotype (%),[4],25% and 70%
same,Total Cell Count,[4],119 and 120
same,Population Apoptotic (%),[5],78% and 45%
same,Population Fragmented Nuclei (%),[5],24% and 29%
same,Population Healthy Nuclei (%),[5],66% and 56%
same,Population Hoechst High Intensity Objects (%),[5],3% and 1%
same,Population Membrane Permeable-Phenotype (%),[5],1% and 7%
same,Population Mitochondria Different-Phenotype (%),[5],2% and 6%
same,Population Mitotic Cells (%),[5],21% and 54%
same,Population Normal (%),[5],96% and 98%
same,Population Pyknosed Nuclei (%),[5],9% and 14%
same,Population Tubulin-Different-Phenotype (%),[5],31% and 44%
same,Total Cell Count,[5],216 and 159
same,Population Apoptotic (%),[6],46% and 59%
same,Population Fragmented Nuclei (%),[6],18% and 34%
same,Population Healthy Nuclei (%),[6],69% and 46%
same,Population Hoechst High Intensity Objects (%),[6],0% and 3%
same,Population Membrane Permeable-Phenotype (%),[6],0% and 5%
same,Population Mitochondria Different-Phenotype (%),[6],1% and 5%
same,Population Mitotic Cells (%),[6],53% and 40%
same,Population Normal (%),[6],100% and 96%
same,Population Pyknosed Nuclei (%),[6],12% and 19%
same,Population Tubulin-Different-Phenotype (%),[6],33% and 58%
same,Total Cell Count,[6],124 and 118
Cc1ccc(-c2ccc(F)cc2COc2ccc(CCC(=O)O)cc2)cc1,Population Apoptotic (%),[1],42% and 37%
same,Population Fragmented Nuclei (%),[1],13% and 23%
same,Population Healthy Nuclei (%),[1],64% and 45%
same,Population Mitotic Cells (%),[1],57% and 62%
same,Population Normal (%),[1],99% and 93%
same,Population Pyknosed Nuclei (%),[1],21% and 30%
same,Population Tubulin-Different-Phenotype (%),[1],26%
same,Total Cell Count,[1],131 and 148
same,Population Apoptotic (%),[2],19% and 31%
same,Population Fragmented Nuclei (%),[2],15% and 23%
same,Population Healthy Nuclei (%),[2],67% and 51%
same,Population Mitotic Cells (%),[2],80% and 68%
same,Population Normal (%),[2],99% and 93%
same,Population Pyknosed Nuclei (%),[2],16% and 25%
same,Population Tubulin-Different-Phenotype (%),[2],23% and 38%
same,Total Cell Count,[2],125 and 136
same,Population Apoptotic (%),[3],38% and 62%
same,Population Fragmented Nuclei (%),[3],16% and 25%
same,Population Healthy Nuclei (%),[3],67% and 46%
same,Population Mitotic Cells (%),[3],61% and 37%
same,Population Normal (%),[3],97% and 95%
same,Population Pyknosed Nuclei (%),[3],15% and 27%
same,Population Tubulin-Different-Phenotype (%),[3],23% and 33%
same,Total Cell Count,[3],136 and 139
same,Population Apoptotic (%),[4],47% and 46%
same,Population Fragmented Nuclei (%),[4],9% and 26%
same,Population Healthy Nuclei (%),[4],75% and 53%
same,Population Mitotic Cells (%),[4],52% and 53%
same,Population Normal (%),[4],98% and 92%
same,Population Pyknosed Nuclei (%),[4],15% and 20%
same,Population Tubulin-Different-Phenotype (%),[4],20% and 55%
same,Total Cell Count,[4],127 and 136
same,Population Apoptotic (%),[5],56% and 69%
same,Population Fragmented Nuclei (%),[5],21% and 29%
same,Population Healthy Nuclei (%),[5],62% and 55%
same,Population Mitotic Cells (%),[5],43% and 30%
same,Population Normal (%),[5],96%
same,Population Pyknosed Nuclei (%),[5],15%
same,Population Tubulin-Different-Phenotype (%),[5],24% and 46%
same,Total Cell Count,[5],150 and 155
same,Population Apoptotic (%),[6],72% and 48%
same,Population Fragmented Nuclei (%),[6],11% and 30%
same,Population Healthy Nuclei (%),[6],78% and 45%
same,Population Mitotic Cells (%),[6],27% and 51%
same,Population Normal (%),[6],96% and 92%
same,Population Pyknosed Nuclei (%),[6],9% and 23%
same,Total Cell Count,[6],121 and 140

# From ChEMBL document CHEMBL5724801, “EUbOPEN Chemogenomics Library - Multiplex” (2024)
